According to ChEMBL document CHEMBL1122522, “Conformationally restricted retinoids” (1984):

Columns and labels:
[1] = tested on: Cricetinae gen. sp.; test: Activity of compound the was expressed as ratio of active hamster tracheal organ cultures(TOC) to the total cultures at 10e-10 M concentration; 4/13; type: functional, Cricetulus griseus, Trachea
Summary of the method: (§1)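 Tracheal organ cultures came from vitamin A-deficient hamsters. Each culture was scored for reversal of keratinization and reported as active cultures out of total cultures at each retinoid concentration tested (10⁻⁸ to 10⁻¹² M). The protocol followed earlier published methods.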

[2] = tested on: Cricetinae gen. sp.; test: Molarity required to effect reversal of keratinization in 50% of cultures.; type: functional, Cricetulus griseus
[3] = tested on: Cricetinae gen. sp.; test: Activity of compound the was expressed as ratio of active hamster tracheal organ cultures(TOC) to the total cultures at 10e-8 M concentration; 7/7; type: functional, Cricetulus griseus, Trachea; details: at 0.01 µM
[4] = tested on: Cricetinae gen. sp.; test: Activity of compound the was expressed as ratio of active hamster tracheal organ cultures(TOC) to the total cultures at 10e-9 M concentration; 7/7; type: functional, Cricetulus griseus, Trachea; summary of the method: as §1
[5] = species on record: Mus musculus; test: Tested for relative activity in a 20-week anti-papilloma experiment in female CD-1 mice at dose 170 nmol; type: functional
Summary of the method: (§2)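 Female Charles River CD-1 mice, 8 weeks old, in random groups of 25–30, were shaved 2 days before initiation with 200 nmol DMBA in acetone on the back. From 2 weeks on, 8.5 nmol TPA was applied twice weekly for 20 weeks. Retinoid in 0.2 mL acetone, or acetone alone for controls, was given 1 h before each TPA dose. Papillomas were counted weekly, and mean papillomas per mouse were compared with controls at 20 weeks.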

[6] = species on record: Mus musculus; test: Tested for relative activity in a 20-week anti-papilloma experiment in female CD-1 mice at dose 17 nmol; type: functional; summary of the method: as §2
[7] = species on record: Mus musculus; test: Percent decrease in average number of papillomas at dose 170 nmol; type: functional; summary of the method: as §2
[8] = species on record: Mus musculus; test: Percent decrease in average number of papillomas at dose 17 nmol; type: functional; summary of the method: as §2
[9] = biological target: T1, Ornithine decarboxylase (Mus musculus) (UniProt P00860); test: Inhibition of the induction of ornithine decarboxylase in mouse epidermis by the tumor promoter 12-O-tetradecanoylphorbol-13-acetate (ODC) at dose 1.7 nmol
T1 sequence (whole entry): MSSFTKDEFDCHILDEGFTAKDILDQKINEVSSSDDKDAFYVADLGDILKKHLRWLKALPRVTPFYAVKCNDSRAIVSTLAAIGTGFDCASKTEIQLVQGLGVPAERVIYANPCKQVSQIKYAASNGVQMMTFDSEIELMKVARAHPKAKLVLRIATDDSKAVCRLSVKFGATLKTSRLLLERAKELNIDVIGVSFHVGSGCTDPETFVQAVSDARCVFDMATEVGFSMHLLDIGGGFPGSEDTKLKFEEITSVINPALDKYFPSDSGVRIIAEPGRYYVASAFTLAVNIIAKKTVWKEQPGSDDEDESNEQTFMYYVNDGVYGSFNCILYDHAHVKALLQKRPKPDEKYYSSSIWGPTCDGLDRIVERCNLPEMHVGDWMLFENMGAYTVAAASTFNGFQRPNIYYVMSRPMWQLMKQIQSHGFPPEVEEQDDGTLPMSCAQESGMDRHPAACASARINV

[10] = biological target: T1, Ornithine decarboxylase (Mus musculus); test: Inhibition of the induction of ornithine decarboxylase in mouse epidermis by the tumor promoter 12-O-tetradecanoylphorbol-13-acetate (ODC) at dose 17 nmol
[11] = Mortality range in days at dose 200 umol/kg day; type: functional, Mus musculus
Summary of the method: (§3)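 Adult female Swiss mice (20–25 g) had chow and water ad libitum. The retinoid was homogenized as a suspension in aqueous 8% Cremophor EL plus 10% propylene glycol. It was given ip as 10 weekday injections over 14 days. Controls received vehicle alone. Survivors were weighed on days 1, 5, 10 and 15, and dates of death were recorded. Survival was scored at days 8 and 15.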

[12] = Mortality range in days at dose 300 umol/kg day; 12-15; type: functional, Mus musculus; summary of the method: as §3
[13] = Mortality range in days at dose 600 umol/kg day; 7-10; type: functional, Mus musculus; summary of the method: as §3
[14] = Percent survivors at dose 100 umol/kg day; type: functional, Mus musculus; summary of the method: as §3
[15] = Percent survivors at dose 200 umol/kg day; type: functional, Mus musculus; summary of the method: as §3
[16] = Percent survivors at dose 300 umol/kg day; type: functional, Mus musculus; summary of the method: as §3
[17] = Percent survivors at dose 30 umol/kg day; type: functional, Mus musculus; summary of the method: as §3
[18] = Percent survivors at dose 600 umol/kg day; type: functional, Mus musculus; summary of the method: as §3
[19] = tested on: Cricetinae gen. sp.; test: Activity of compound the was expressed as ratio of active hamster tracheal organ cultures(TOC) to the total cultures at 10e-10 M concentration; 1/7; type: functional, Cricetulus griseus, Trachea; summary of the method: as §1
[20] = tested on: Cricetinae gen. sp.; test: Activity of compound the was expressed as ratio of active hamster tracheal organ cultures(TOC) to the total cultures at 10e-8 M concentration; 4/7; type: functional, Cricetulus griseus, Trachea; summary of the method: as §1
[21] = tested on: Cricetinae gen. sp.; test: Activity of compound the was expressed as ratio of active hamster tracheal organ cultures(TOC) to the total cultures at 10e-9 M concentration; 2/6; type: functional, Cricetulus griseus, Trachea; summary of the method: as §1
[22] = biological target: T1, Ornithine decarboxylase (Mus musculus); test: Inhibition of the induction of ornithine decarboxylase in mouse epidermis by the tumor promoter 12-O-tetradecanoylphorbol-13-acetate (ODC) at dose 1.7 nmol * p<0.001* inhibition not significant
[23] = biological target: T1, Ornithine decarboxylase (Mus musculus); test: Inhibition of the induction of ornithine decarboxylase in mouse epidermis by the tumor promoter 12-O-tetradecanoylphorbol-13-acetate (ODC) at dose 17 nmol * inhibition not significant
[24] = tested on: Cricetinae gen. sp.; test: Activity of compound the was expressed as ratio of active hamster tracheal organ cultures(TOC) to the total cultures at 10e-10 M concentration; 18/19; type: functional, Cricetulus griseus, Trachea; summary of the method: as §1
[25] = tested on: Cricetinae gen. sp.; test: Activity of compound the was expressed as ratio of active hamster tracheal organ cultures(TOC) to the total cultures at 10e-11 M concentration; 10/20; type: functional, Cricetulus griseus, Trachea; summary of the method: as §1
[26] = tested on: Cricetinae gen. sp.; test: Activity of compound the was expressed as ratio of active hamster tracheal organ cultures(TOC) to the total cultures at 10e-12 M concentration; 3/19; type: functional, Cricetulus griseus, Trachea; summary of the method: as §1
[27] = species on record: Mus musculus; test: Tested for relative activity in a 20-week anti-papilloma experiment in female CD-1 mice at dose 1.7 nmol; type: functional; summary of the method: as §2
[28] = species on record: Mus musculus; test: Percent decrease in average number of papillomas at dose 170 nmol *-p<0.001; type: functional; summary of the method: as §2
[29] = species on record: Mus musculus; test: Percent decrease in average number of papillomas at dose 17 nmol *-p<0.001; type: functional; summary of the method: as §2
[30] = Mortality range in days at dose 200 umol/kg day; 14-15; type: functional, Mus musculus; summary of the method: as §3
[31] = Mortality range in days at dose 300 umol/kg day; 10-14; type: functional, Mus musculus; summary of the method: as §3
[32] = Mortality range in days at dose 600 umol/kg day; 7-13; type: functional, Mus musculus; summary of the method: as §3
[33] = Percent survivors at dose 33 umol/kg day; type: functional, Mus musculus; summary of the method: as §3
[34] = Percent survivors at dose 67 umol/kg day; type: functional, Mus musculus; summary of the method: as §3
[35] = species on record: Mus musculus; test: Percent decrease in average number of papillomas at dose 1.7 nmol *-p<0.01; type: functional; summary of the method: as §2
[36] = species on record: Mus musculus; test: Tested for percentage of mice with papillomas in a 20-week anti-papilloma experiment in female CD-1 mice at dose 170 nmol
[37] = tested on: Cricetinae gen. sp.; test: Activity of compound the was expressed as ratio of active hamster tracheal organ cultures(TOC) to the total cultures at 10e-10 M concentration; 3/7; type: functional, Cricetulus griseus, Trachea; summary of the method: as §1
[38] = tested on: Cricetinae gen. sp.; test: Activity of compound the was expressed as ratio of active hamster tracheal organ cultures(TOC) to the total cultures at 10e-9 M concentration; 4/7; type: functional, Cricetulus griseus, Trachea; summary of the method: as §1
[39] = tested on: Cricetinae gen. sp.; test: Activity of compound the was expressed as ratio of active hamster tracheal organ cultures(TOC) to the total cultures at 10e-8 M concentration; 6/7; type: functional, Cricetulus griseus, Trachea; summary of the method: as §1
[40] = tested on: Cricetinae gen. sp.; test: Activity of compound the was expressed as ratio of active hamster tracheal organ cultures(TOC) to the total cultures at 10e-10 M concentration; 7/7; type: functional, Cricetulus griseus, Trachea; details: in the assay text read “10e-8 M” for “1 nM”; summary of the method: as §1
[41] = tested on: Cricetinae gen. sp.; test: Activity of compound the was expressed as ratio of active hamster tracheal organ cultures(TOC) to the total cultures at 10e-11 M concentration; 7/7; type: functional, Cricetulus griseus, Trachea; details: in the assay text read “10e-9 M” for “100 pM”; summary of the method: as §1
[42] = tested on: Cricetinae gen. sp.; test: Activity of compound the was expressed as ratio of active hamster tracheal organ cultures(TOC) to the total cultures at 10e-12 M concentration; 0/6; type: functional, Cricetulus griseus, Trachea; details: in the assay text read “1 nM” for “10 pM”; summary of the method: as §1
[43] = biological target: T1, Ornithine decarboxylase (Mus musculus); test: Inhibition of the induction of ornithine decarboxylase in mouse epidermis by the tumor promoter 12-O-tetradecanoylphorbol-13-acetate (ODC) at dose 17 nmol * p<0.001
[44] = biological target: T1, Ornithine decarboxylase (Mus musculus); test: Inhibition of the induction of ornithine decarboxylase in mouse epidermis by the tumor promoter 12-O-tetradecanoylphorbol-13-acetate (ODC) at dose 1.7 nmol * p<0.001

## C/C(=C\c1ccc(C(=O)O)cc1)c1ccc2c(c1)C(C)(C)CCO2
[1]
  Activity: 4%
[2]
  ED50: 2e-10
[3]
  Activity: 7%
[4]
  Activity: 100%
[5]
  Activity: 38%
[6]
  Activity: 53%
[7]
  Decrease: 94%
[8]
  Decrease: 75%
[9]
  inhibition: 42%
[10]
  inhibition: 81%
[11]
  Mortality range: 14 days
[12]
  Mortality range: 15 days
[13]
  Mortality range: 10 days
[14]
  Survivors at day 8: 100%
  Survivors at day 15: 100%
[15]
  Survivors at day 8: 100%
  Survivors at day 15: 90%
[16]
  Survivors at day 8: 100%
  Survivors at day 15: 50%
[17]
  Survivors at day 8: 100%
[18]
  Survivors at day 8: 70%
  Survivors at day 15: 0%

## CCOC(=O)c1ccc(C2CC2c2ccc3c(c2)C2CCC3C2)cc1 (stereo not given)
[19]
  Activity: 1%
[2]
  ED50: 5e-09
[20]
  Activity: 4%
[21]
  Activity: 33%
[22]
  inhibition: 12%
[23]
  inhibition: 0%

## CC1=C(/C=C/C(C)=C/C=C/C(C)=C/C(=O)O)C(C)(C)CCC1 [TRETINOIN]
[24]
  Activity: 18%
[25]
  Activity: 10%
[2]
  ED50: 1e-11
[26]
  Activity: 3%
[27]
  Activity: 69%
[6]
  Activity: 47%
[28]
  Decrease: 89.6%
[29]
  Decrease: 74.1%
[30]
  Mortality range: 15 days
[31]
  Mortality range: 14 days
[32]
  Mortality range: 13 days
[14]
  Survivors at day 8: 100%
  Survivors at day 15: 100%
[15]
  Survivors at day 8: 100%
  Survivors at day 15: 63%
[16]
  Survivors at day 8: 100%
  Survivors at day 15: 0%
[33]
  Survivors at day 8: 100%
  Survivors at day 15: 100%
[18]
  Survivors at day 8: 95%
  Survivors at day 15: 0%
[34]
  Survivors at day 8: 100%
  Survivors at day 15: 100%
[35]
  Decrease: 56.2%
[36]
  mice with papillomas %: 40%

## CC1=C(/C=C/C(C)=C/C=C/c2ccc(C(=O)O)cc2)C(C)(C)CCC1 [PELRETIN]
[37]
  Activity: 3%
[38]
  Activity: 57%
[2]
  ED50: 4e-10
[39]
  Activity: 6%
[9]
  inhibition: 33%
[10]
  inhibition: 56%

## CCOC(=O)c1ccc(/C=C(\C)[C@H]2CC2C2=C(C)CCCC2(C)C)cc1 (stereo not given in full)
[40]
  Activity: 7%
[2]
  ED50: 3e-10
[41]
  Activity: 7%
[42]
  Activity: 0%
[43]
  inhibition: 80%
[44]
  inhibition: 77%
